Measurements: ChEMBL document CHEMBL1150335, “Benzoylurea derivatives as a novel class of antimitotic agents: synthesis, anticancer activity, and structure-activity relationships” (J Med Chem, 2008)
Calls of active or inactive are those of the source. The calls are words filed in the database; no cut-off is given here.

Experiments:
CCRF-CEM [1] = assay: Antiproliferative activity against human CEM cells after 72 hrs by trypan blue assay; type: functional, cell-based
How it was run: (§1)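 Cells kept in RPMI-1640 with 10% heat-inactivated fetal calf serum, penicillin and streptomycin, 5% CO2, 37 °C, used in exponential growth. 1 × 10⁵ cells per well exposed to compound at 0.001–10 µM at 37 °C (48 h in methods, 72 h in table footnotes). Viability by Trypan blue versus untreated controls. IC50 by nonlinear regression, duplicate, three repeats.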

[2] = Inhibition of beta tubulin polymerization at 20 uM
Bel-7402 [3] = assay: Antitumor activity against human Bel7402 cells xenografted BALB/c mouse assessed as inhibition of tumor growth at 10 mg/kg, ip q2d after 25 days relative to control; type: functional; settings: Bel-7402, ip, 600 h, route intraperitoneal
How it was run: (§2)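 Male Balb/c nude mice (16-20 g, 6-7 weeks) given sc Bel-7402 cells, 5 × 10⁶ per mouse, on the back. Six injections q2d. Tumor volume measured weekly by calipers = length × width² × 0.52. Body weight recorded before and after treatment.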

Bel-7402 [4] = assay: Antitumor activity against human Bel7402 cells xenografted ip dosed BALB/c mouse assessed as inhibition of tumor growth after 25 days relative to control; type: functional; settings: Bel-7402, ip, 600 h
How it was run: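 Male Balb/c nude mice (16-20 g, 6-7 weeks) given sc Bel-7402 cells (5 × 10⁶/mouse) on the back. On day 12 they were randomized (5/group) to solvent control or 5 or 10 mg/kg ip, six doses q2d. Tumors were measured weekly by caliper, volume = length × width² × 0.52. Inhibition was taken versus solvent-treated controls on day 25 post-treatment.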

[5] = Antiproliferative activity against human MIA cells after 72 hrs by trypan blue assay; type: functional, cell-based; how it was run: as §1
CCRF-CEM [6] = assay: Cell cycle arrest in human CEM cells assessed as morphological changes at 0.014 uM after 24 hrs by Giemsa staining
CCRF-CEM [7] = assay: Cell cycle arrest in human CEM cells assessed as accumulation at G2/M phase at 0.22 uM after 4 to 24 hrs by flow cytometry; type: functional, cell-based
How it was run: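 CEM cells exposed to 0.22 µM compound or left untreated for 4, 12 or 24 h. Fixed in 70% ethanol for at least 12 h at 4 °C, then RNase A 50 µg/mL at 37 °C for 30 min and propidium iodide 50 µg/mL final at 4 °C for 30 min. At least 10⁴ events read by flow cytometry for DNA profile.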

DU-145 = assay: Antiproliferative activity against human DU145 cells after 72 hrs by trypan blue assay; type: functional, cell-based; settings: DU-145, 72 h; how it was run: as §1
CCRF-CEM [8] = assay: Cell cycle arrest in human CEM cells assessed as accumulation at M phase at <0.01 uM after 12 hrs by flow cytometry; type: functional
[9] = Inhibition of beta tubulin polymerization
PC-3 = assay: Antiproliferative activity against human PC3 cells after 72 hrs by trypan blue assay; type: functional, cell-based; settings: PC-3, 72 h; how it was run: as §1
CCRF-CEM [10] = assay: Induction of apoptosis in human CEM cells assessed as Bcl2 phosphorylation at 0.014 to 0.27 uM after 12 to 24 hrs by Western blot; type: functional, cell-based
How it was run: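 CEM cells exposed to 0.014–0.27 µM for 12 or 24 h, then lysed in Tris-HCl pH 7.4 buffer with detergents and protease/phosphatase inhibitors. Equal lysate run on 10% SDS-PAGE and transferred to PVDF. Blocked in 5% milk/TBST, probed with anti-Bcl-2 monoclonal and HRP secondary, detected by ECL; phosphorylated Bcl-2 seen as a separate band.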

MCF7 = assay: Antiproliferative activity against human MCF7 cells after 72 hrs by trypan blue assay; type: functional, cell-based; settings: MCF7, 72 h; how it was run: as §1
Mus musculus = assay: Toxicity in human Bel7402 cells xenografted BALB/c mouse assessed as body weight at 10 mg/kg, ip q2d after 25 days relative to control; type: organism-based, Bel-7402; parameters: dose 10 mg/kg, route intraperitoneal; settings: in vivo, 600 h; how it was run: as §2
Bel-7402 [11] = assay: Antiproliferative activity against human Bel7402 cells after 72 hrs by trypan blue assay; type: functional, cell-based; settings: Bel-7402, 72 h; how it was run: as §1
Bel-7402 [12] = assay: Antitumor activity against human Bel7402 cells xenografted BALB/c mouse assessed as inhibition of tumor growth at 5 mg/kg, ip q2d after 25 days relative to control; type: functional; settings: Bel-7402, ip, 600 h, route intraperitoneal; how it was run: as §2
LoVo = assay: Antiproliferative activity against human LOVO cells after 72 hrs by trypan blue assay; type: functional, cell-based; how it was run: as §1
[13] = Antiproliferative activity against human DND1A cells after 72 hrs by trypan blue assay; type: functional, cell-based; how it was run: as §1
Daudi = assay: Antiproliferative activity against human Daudi cells after 72 hrs by trypan blue assay; type: functional, cell-based; how it was run: as §1
[14] = Inhibition of beta tubulin polymerization at 1 uM

Row | Compound | IC50 (CCRF-CEM [1]) [nM] | other results
1 | CC(Br)C(=O)Nc1cc(C(=O)NC(N)=O)cs1 (stereo not given) | 3940 | 
2 | Cc1ccc(NC(=O)CI)cc1C(=O)NC(N)=O | 20000 | 
3 | NC(=O)NC(=O)c1cc(NC(=O)CCl)ccc1F | 7680 | 
4 | NC(=O)NC(=O)c1ccc(F)c(NC(=O)CCl)c1 | > 20000 | 
5 | NC(=O)NC(=O)c1ccc(O)c(NC(=O)CBr)c1 | > 20000 | 
6 | NC(=O)NC(=O)c1ccc(Cl)c(NC(=O)CBr)c1 | 2910 | 
7 | CC[C@]1(O)C[C@H]2CN(CCc3c([nH]c4ccccc34)[C@@](C(=O)OC)(c3cc4c(cc3OC)N(C=O)[C@H]3[C@@](O)(C(=O)OC)[C@H](OC(C)=O)[C@]5(CC)C=CCN6CC[C@]43[C@@H]65)C2)C1 |  | Activity [2]: Active
8 | COc1ccc(C(=O)NC(N)=O)cc1NC(=O)CCl | > 20000 | 
9 | CC(=O)O[C@H]1C(=O)[C@@]2(C)[C@H]([C@H](OC(=O)c3ccccc3)[C@]3(O)C[C@H](OC(=O)[C@H](O)[C@@H](NC(=O)c4ccccc4)c4ccccc4)C(C)=C1C3(C)C)[C@]1(OC(C)=O)CO[C@@H]1C[C@@H]2O |  | Activity [2]: inactive
10 | COc1ccc(C(=O)NC(N)=O)cc1NC(=O)C(C)Br (stereo not given) | > 20000 | 
11 | Cc1ccc(C(=O)NC(N)=O)cc1NC(=O)C(C)Br (stereo not given) | 3360 | 
12 | CC(Br)C(=O)Nc1ccc(C(=O)NC(N)=O)o1 (stereo not given) | 9440 | 
13 | NC(=O)NC(=O)c1cccc(NC(=O)CI)c1 | < 10 | inhibition in vivo at 10 mg/kg (Bel-7402 [3]): 57%; LD50 (Bel-7402 [4]): 31 mg/kg
14 | Cc1ccc(C(=O)NC(N)=O)cc1NC(=O)CCl | 3360 | 
15 | CC(Br)C(=O)Nc1ccc(Br)c(C(=O)NC(N)=O)c1 (stereo not given) | 7630 | 
16 | NC(=O)NC(=O)c1ccc(NC(=O)CBr)o1 | 4050 | 
17 | CC(Br)C(=O)Nc1cc(C(=O)NC(N)=O)ccc1F (stereo not given) | 3130 | 
18 | NC(=O)NC(=O)c1cc(NC(=O)CI)ccc1F | < 10 | IC50 [5]: 54 nM; Activity (CCRF-CEM [6]): Active; Activity (CCRF-CEM [7]): Active; IC50 (DU-145): 220 nM; Activity (CCRF-CEM [8]): 37.6%; IC50 [9]: 710 nM; IC50 (PC-3): 190 nM; Activity (CCRF-CEM [10]): Active; IC50 (MCF7): < 10 nM; inhibition in vivo at 10 mg/kg (Bel-7402 [3]): 86%; Activity (Mus musculus): 21.6 g; IC50 (Bel-7402 [11]): 160 nM; inhibition in vivo at 5 mg/kg (Bel-7402 [12]): 62%; IC50 (LoVo): 190 nM; LD50 (Bel-7402 [4]): 38.8 mg/kg; IC50 [13]: 20 nM; IC50 (Daudi): < 10 nM; Activity [14]: Active
19 | NC(=O)NC(=O)c1ccc(NC(=O)CCl)o1 | 16600 | 
20 | Cc1ccc(C(=O)NC(N)=O)cc1NC(=O)CBr | 4280 | 
21 | Cc1c(NC(=O)C(C)Cl)cccc1C(=O)NC(N)=O (stereo not given) | > 20000 | 
22 | Cc1ccc(C(=O)NC(N)=O)cc1NC(=O)C(C)Cl (stereo not given) | > 20000 | 
23 | COC(=O)c1cc(NC(=O)C(C)Br)cc(C(=O)NC(N)=O)c1 (stereo not given) | 2700 | 
24 | NC(=O)NC(=O)c1ccc(O)c(NC(=O)CCl)c1 | > 20000 | 
25 | Cc1ccc(NC(=O)CBr)cc1C(=O)NC(N)=O | 4760 | 
26 | NC(=O)NC(=O)c1ccc(Cl)c(NC(=O)CCl)c1 | 15900 | 
27 | CC(Cl)C(=O)Nc1cc(C(=O)NC(N)=O)ccc1Cl (stereo not given) | > 20000 | 
28 | CC(Br)C(=O)Nc1cc(C(=O)NC(N)=O)ccc1Cl (stereo not given) | 9800 | 
29 | Cc1ccc(NC(=O)C(C)Br)cc1C(=O)NC(N)=O (stereo not given) | > 20000 | 
30 | COc1ccc(C(=O)NC(N)=O)cc1NC(=O)C(C)Cl (stereo not given) | > 20000 | 

More lines, main results first:

Row | IC50 (CCRF-CEM [1]) [nM] | Compound | other results
31 | 1570 | COc1ccc(NC(=O)CBr)cc1C(=O)NC(N)=O | 
32 | 540 | NC(=O)NC(=O)c1cc(NC(=O)CBr)ccc1Cl | 
33 | 2550 | CC(Br)C(=O)Nc1ccc(Cl)c(C(=O)NC(N)=O)c1 (stereo not given) | 
34 | 1470 | C[C@H](Br)C(=O)Nc1cccc(C(=O)NC(N)=O)c1 | 
35 | 2290 | NC(=O)NC(=O)c1ccc(F)c(NC(=O)CBr)c1 | 
36 | 480 | Cc1c(NC(=O)C(C)Br)cccc1C(=O)NC(N)=O (stereo not given) | 
37 | 1300 | COC(=O)c1cc(NC(=O)CBr)cc(C(=O)NC(N)=O)c1 | 
38 | 1470 | C[C@@H](Br)C(=O)Nc1cccc(C(=O)NC(N)=O)c1 | 
39 | 2440 | NC(=O)NC(=O)c1cc(NC(=O)CCl)ccc1Cl | 
40 | 1530 | NC(=O)NC(=O)c1cc(NC(=O)CBr)cc([N+](=O)[O-])c1 | 
41 | 2700 | Cc1c(NC(=O)CCl)cccc1C(=O)NC(N)=O | 
42 | 1580 | CC(Br)C(=O)Nc1cc(C(=O)NC(N)=O)cc([N+](=O)[O-])c1 (stereo not given) | 
43 | 1880 | COc1ccc(C(=O)NC(N)=O)cc1NC(=O)CBr | 
44 | 1910 | COC(=O)c1cc(NC(=O)CI)cc(C(=O)NC(N)=O)c1 | 
45 | 1160 | NC(=O)NC(=O)c1cc(NC(=O)CBr)ccc1Br | 
46 | 520 | CC(Br)C(=O)Nc1ccc(F)c(C(=O)NC(N)=O)c1 (stereo not given) | 
47 | 1130 | NC(=O)NC(=O)c1csc(NC(=O)CBr)c1 | 
48 | < 10 | NC(=O)NC(=O)c1cc(NC(=O)CBr)ccc1F | Activity (CCRF-CEM [8]): 31.3%; IC50 (MCF7): 80 nM; inhibition in vivo at 10 mg/kg (Bel-7402 [3]): 52%; Activity (Mus musculus): 18.6 g; inhibition in vivo at 5 mg/kg (Bel-7402 [12]): 37%; IC50 (Daudi): 15 nM
49 | 1710 | Cc1c(NC(=O)CBr)cccc1C(=O)NC(N)=O | 
